Screening results (PubChem BioAssay)
SENP7 block: blocks the human protease SENP7; Q9BQF6; recombinant SENP7, Z-RLRGG-aminoluciferin luminescence, 40 min; inhibition, % at 5 µM; 1.5% of 330,000 active;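 active = inhibition above about 50% at the single test dose, limit read from the data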;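 note: plate controls were DMSO with enzyme for no effect and no enzyme buffer wells for full effect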
Target sequence (Q9BQF6 706-1050 limits assumed): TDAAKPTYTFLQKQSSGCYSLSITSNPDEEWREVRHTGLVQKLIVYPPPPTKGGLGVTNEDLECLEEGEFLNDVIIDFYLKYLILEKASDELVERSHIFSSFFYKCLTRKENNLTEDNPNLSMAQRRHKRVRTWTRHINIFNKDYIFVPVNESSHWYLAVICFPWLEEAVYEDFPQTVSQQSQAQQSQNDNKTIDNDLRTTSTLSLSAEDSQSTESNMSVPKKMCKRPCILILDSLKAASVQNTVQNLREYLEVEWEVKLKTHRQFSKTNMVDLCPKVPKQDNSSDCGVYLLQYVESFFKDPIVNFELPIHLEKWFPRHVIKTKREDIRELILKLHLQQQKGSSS
SENP1 inh: blocks the human SENP1 SUMO protease catalytic domain; inhibition, % at 10 µM; AID 624204; recombinant SENP1 catalytic domain, CyPet-SUMO1-YPet FRET cleavage; Q9P0U3; 0.21% of 360,000 active;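 active = inhibition at least 30% at 10 µM, raw YFP signal under a set limit, fluorescence ratio 0.5 to 1.5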;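 note: 0% = enzyme with DMSO and 100% = no enzyme wells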
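Test system: recombinant human SENP1 catalytic domain, His6-tagged / Medium: pH 8 Tris buffer with EDTA, NaCl, BME, BSA, NP40, catalase / Also added: SUMO1 FRET substrate flanked by Cypet and Ypet, 25 nM / Times: 50 min reaction at room temperature / Signal: FRET, CFP and YFP emission / Control set: no-enzyme low control and enzyme-plus-DMSO high control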
SENP6 inh: blocks the human protease SENP6 | Q9GZR1 | Recombinant SENP6 catalytic domain, aminoluciferin luminescence | inhibition, % at 10 µM | 1.8% of 330,000 active | AID 2599;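 active = inhibition above about 50% at the single tested dose, limit read from the data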;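 note: plate controls were DMSO wells with enzyme for no effect and DMSO wells lacking enzyme for full effect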
SENP8 block-1: SENP8 (human) protease inhibition. Q96LD8. 0.64% of 360,000 active. recombinant SENP8, Nedd8 substrate fluorescence. inhibition, % at 20 µM; in the data active = inhibition mostly above about 40%, no sharp cut-off; inactive = mostly below about 27%
Target sequence (Q96LD8 whole entry, looked up): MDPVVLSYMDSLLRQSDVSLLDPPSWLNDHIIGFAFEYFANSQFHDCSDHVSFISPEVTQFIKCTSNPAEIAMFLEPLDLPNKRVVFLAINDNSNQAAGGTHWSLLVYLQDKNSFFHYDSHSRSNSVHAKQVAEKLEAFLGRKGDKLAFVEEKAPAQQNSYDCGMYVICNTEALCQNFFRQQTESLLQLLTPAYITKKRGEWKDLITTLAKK
UCH37 inh: human UCH37 deubiquitinating enzyme inhibition; Q9Y5K5; purified proteasome/UCH37, Ub-AMC cleavage fluorescence; inhibition, % (concentration not given with the values); 0.33% of 330,000 active;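 active = mean inhibition over replicate wells above about 20%, limit read from the data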;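 note: 0% = compound-free wells with enzyme and 100% = wells lacking proteasome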
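Material: human UCH37 enzyme supplied as purified proteasome complex / Amount: 0.15 nM proteasome as dispensed / Buffer or medium: pH 7.4 Tris-HCl (50 mM) with ovalbumin, ATP-MgCl2, DTT / Times: preincubation 30 min, reaction 25 min, room temperature / Technique: AMC fluorescence from Ub-AMC cleavage, excitation 355 nm, emission 460 nm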
SENP8 block-2: inhibitors of human SENP8 protease; Q96LD8; purified SENP8, Z-RLRGG-aminoluciferin cleavage, luminescence; inhibition, % at 10 µM; 1.2% of 330,000 active; in the data active = inhibition above about 50%
SENP8 conf: SENP8 (human) inhibition, single concentration confirmation. shares compounds with SENP8 block-1. purified SENP8, Nedd8-AMC/pro-Nedd8 cleavage fluorescence, 30 min. inhibition, % at 25 µM. 15% of 1,400 active. AID 624319; in the data active = inhibition mostly above about 39%, no sharp cut-off; inactive = mostly below about 34%
Numbers without * were called inactive. A selection: hits, their analogues and other compounds. The true share with any hit is near 2.6%.

CC(=NNC(=O)c1nnn(-c2nonc2N)c1CN(C)c1ccccc1)c1cccnc1 was read as UCH37 inh 2.
COc1ccc(CN=C2NN=C(c3ccc(Cl)cc3)CS2)cc1 was read as SENP7 block -7, SENP1 inh 1, SENP6 inh -8, SENP8 block-1 15, UCH37 inh 4 and SENP8 block-2 -5.
O=C(NN=Cc1cn(-c2ccccc2)nc1-c1ccccc1)c1ccc2c(c1)OCO2 was read as UCH37 inh 3.
`Cc1cnc(C=NNC(N)=S)c2cccc(N)c12` gave SENP1 inh 27, SENP8 block-1 82* and SENP8 conf 43*.
For Cc1ccc(OCC(=O)NN=Cc2cccn2C)c([N+](=O)[O-])c1 the results were UCH37 inh 2.
`COC(=O)NN=C1CC(=NNC(=O)OC)c2ccccc21` gave UCH37 inh 3.
For O=C(Cc1ccc(O)cc1)NN=Cc1cccs1 the results were UCH37 inh 2.
Screening COc1ccc(-c2nnc(SCC(=O)NN=Cc3ccccc3C(=O)O)n2-c2ccc(Cl)cc2)cc1 returned UCH37 inh 4.
O=C(CN1CCN(Cc2ccc(Cl)cc2)CC1)NN=Cc1ccccc1F was read as UCH37 inh 3.
Screening CCOC(=O)c1nn(-c2ccc(OC)cc2)c(=O)c2c(N)scc12 returned SENP7 block -6, SENP1 inh 5, SENP6 inh 25, SENP8 block-1 41*, UCH37 inh 10, SENP8 block-2 3 and SENP8 conf 53*.
Screening COc1ccc2c(c1)CCCC2=NOC(=O)c1ccccc1OC returned UCH37 inh 1.
`CSc1cccc(NC(=O)C(=O)NCc2ccccc2)c1` gave SENP7 block -2, SENP1 inh 0, SENP6 inh -14, SENP8 block-1 21, UCH37 inh -2 and SENP8 block-2 -3.
`Cc1[nH]n(-c2ccccc2)c(=O)c1S(=O)(=O)c1ccccc1` gave SENP7 block 3, SENP1 inh 3, SENP6 inh -5, SENP8 block-1 71*, UCH37 inh 2, SENP8 block-2 0 and SENP8 conf 43*.
COC(=O)N/N=C1/C/C(=N\NC(=O)OC)c2ccccc21 was read as SENP7 block 15, SENP1 inh 2, SENP6 inh 16, SENP8 block-1 81*, SENP8 block-2 18 and SENP8 conf 96*.
`CCc1ccc(C(=O)NN=Cc2cccc3ccccc23)nc1` gave UCH37 inh 0.
CC(=O)Nc1sc(NN=Cc2ccc(O)cc2)nc1-c1cccs1 was read as UCH37 inh -7.
`CC(NC(=O)[C@H](NC(=O)[C@@H]1Cc2ccccc2CN1)c1ccccc1)c1ccccc1` (stereo partly drawn) gave SENP7 block 2, SENP1 inh 1, SENP6 inh -5, SENP8 block-1 41*, UCH37 inh -2, SENP8 block-2 4 and SENP8 conf 9.
Screening CN(C)c1ccc(NC(=O)CSc2nc3c(c(=O)[nH]2)CCCC3)cc1 returned SENP7 block 3, SENP1 inh 1, SENP6 inh 13, SENP8 block-1 45*, UCH37 inh 0, SENP8 block-2 4 and SENP8 conf 18.
For O=C(CC=NOCc1ccc([N+](=O)[O-])cc1)Nc1ccc(F)cc1F the results were UCH37 inh 1.
For Cc1ccccc1Nc1cccc2nonc12 the results were SENP7 block 2, SENP1 inh -31, SENP6 inh 1, SENP8 block-1 45*, UCH37 inh -1, SENP8 block-2 -6 and SENP8 conf 34.
O=C(NNc1ccccc1)Nc1cc(Cl)ccc1Cl was read as SENP1 inh 4, SENP8 block-1 48*, UCH37 inh 1 and SENP8 conf 10.
`Cc1c(C(=O)N(C)C)sc(NC(=O)c2cc([N+](=O)[O-])cc([N+](=O)[O-])c2)c1C#N` gave SENP7 block 8, SENP1 inh 1, SENP6 inh -2, SENP8 block-1 44*, UCH37 inh 15, SENP8 block-2 -3 and SENP8 conf 28.
For CCOC(=O)N1CCN(C(=O)COC(=O)CNC(=O)c2ccc(C)cc2)CC1 the results were SENP7 block 2, SENP1 inh 1, SENP6 inh -8, SENP8 block-1 43*, UCH37 inh -2, SENP8 block-2 9 and SENP8 conf 21.
For CCCCCCCC(=O)NN=Cc1cccnc1 the results were UCH37 inh 4.
Screening COc1cccc(N2C(=O)C(CC(=O)Nc3ccc(F)cc3)N(C3CCCCC3)C2=O)c1 (stereo not drawn) returned SENP7 block -2, SENP1 inh 2, SENP6 inh -1, SENP8 block-1 46*, UCH37 inh 2, SENP8 block-2 8 and SENP8 conf 5.
`O=C(O)/C=C/c1ccc2ccccc2n1` gave SENP7 block -1, SENP1 inh 1, SENP6 inh -10, SENP8 block-1 12, UCH37 inh 1 and SENP8 block-2 -4.
`CCCCOC(=O)C1=C(C)NC2(O)c3ccccc3C(=O)C12O` (stereo not drawn) gave SENP7 block 1, SENP1 inh 0, SENP6 inh 7, SENP8 block-1 46*, UCH37 inh -2, SENP8 block-2 3 and SENP8 conf 65*.
For Cc1ccc(CN2CC(C(=O)O)CC2=O)cc1 (stereo not drawn) the results were SENP7 block 4, SENP1 inh 4, SENP6 inh -3, SENP8 block-1 40*, UCH37 inh 4, SENP8 block-2 0 and SENP8 conf 21.
`O=C(CCN1C(=O)/C(=C/c2ccccc2)SC1=S)NC1CCS(=O)(=O)C1` (stereo not drawn) gave SENP7 block -3, SENP1 inh 3, SENP6 inh 17, SENP8 block-1 12, UCH37 inh 10 and SENP8 block-2 16.
Screening CN(N=O)c1ccc(C=C2C=Cc3ccccc32)cc1 returned SENP1 inh 9, SENP8 block-1 51* and SENP8 conf 3.
